Most compounds without a hit are left out; they make up all but 6.9% or so of the library.
PostGolgi yeast: growth inhibition of a yeast mutant, post-Golgi transport screen; post-Golgi transport phenotypic cell assay; 0.9% of 98,000 active; inhibition, % at 10 µM;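 also: yeast cells grown in 1536-well plates; yeast grown about 18 h at 30C before absorbance read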
Pyk2 oligo antag: Pyk2 (human) oligomerization antagonism | 0.83% of 99,000 active | Q14289 | z-score (the deposit names both 25 µM and 10 µM) | Q293 cells, Pyk2 FERM NanoBiT luminescence; hits give low values;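 active = Z-score of -3 or lower, scaled per plate to the spread of control and sample wells; inactive = z-score above -3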;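 also: negative z-score means lost luminescence so less FERM oligomerization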
Calb biofilm kill: kills Candida albicans biofilms | C. albicans biofilm + clotrimazole, Alamar Blue | inhibition, % at 6 µM | 0.14% of 85,000 active | AID 834;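 active = inhibition above 20%; inactive = inhibition below 20%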;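 also: preformed 24 hr biofilms exposed to compound for 48 hr; 0% = biofilm without compound and 100% = blank killed by clotrimazole plus chlorhexidine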
PostGolgi ctrl: inhibits growth of the yeast control strain. efflux-deficient yeast background strain, growth absorbance A615, 16 h. inhibition, % at 10 µM. 5% of 98,000 active. AID 738
FAK inh: FAK (human) kinase inhibition | Q05397 | biochemical FAK kinase activity assay | inhibition, %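 (tested at 7 µM)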 | 0.84% of 97,000 active; in the data active = inhibition above about 19%;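 also: 0% = DMSO and 100% = reference compound high control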
Target sequence (Q05397 whole entry, looked up): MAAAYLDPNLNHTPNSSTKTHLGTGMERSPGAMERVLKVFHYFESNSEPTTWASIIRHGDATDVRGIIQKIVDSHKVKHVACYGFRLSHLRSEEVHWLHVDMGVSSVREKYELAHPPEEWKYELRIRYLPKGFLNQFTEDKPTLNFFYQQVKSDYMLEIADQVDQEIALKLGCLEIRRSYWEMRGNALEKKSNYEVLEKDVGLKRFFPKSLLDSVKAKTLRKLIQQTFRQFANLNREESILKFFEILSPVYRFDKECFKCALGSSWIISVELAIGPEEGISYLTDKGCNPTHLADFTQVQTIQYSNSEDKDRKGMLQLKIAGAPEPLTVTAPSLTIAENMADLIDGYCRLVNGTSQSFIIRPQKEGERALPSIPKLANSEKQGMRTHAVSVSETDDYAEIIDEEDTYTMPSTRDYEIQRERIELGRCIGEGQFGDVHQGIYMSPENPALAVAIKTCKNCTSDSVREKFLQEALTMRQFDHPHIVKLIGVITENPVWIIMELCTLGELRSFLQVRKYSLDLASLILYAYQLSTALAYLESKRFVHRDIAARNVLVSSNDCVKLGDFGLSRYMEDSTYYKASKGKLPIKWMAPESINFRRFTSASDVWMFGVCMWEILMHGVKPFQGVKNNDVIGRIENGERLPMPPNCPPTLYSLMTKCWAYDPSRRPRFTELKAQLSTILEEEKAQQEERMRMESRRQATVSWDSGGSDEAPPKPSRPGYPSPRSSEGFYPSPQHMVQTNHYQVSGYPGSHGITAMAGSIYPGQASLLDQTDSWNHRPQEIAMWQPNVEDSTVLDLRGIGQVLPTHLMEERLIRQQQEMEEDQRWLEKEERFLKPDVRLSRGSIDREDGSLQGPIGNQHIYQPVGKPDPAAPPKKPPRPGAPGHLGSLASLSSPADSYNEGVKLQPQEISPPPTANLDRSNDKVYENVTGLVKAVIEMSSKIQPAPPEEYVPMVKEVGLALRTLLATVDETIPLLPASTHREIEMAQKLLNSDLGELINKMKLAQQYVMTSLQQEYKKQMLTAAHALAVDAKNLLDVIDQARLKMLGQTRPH
tolC growth inh: E. coli tolC mutant growth inhibition. E. coli BW25113 tolC mutant growth, OD615. growth inhibition, % at 10 µM (by protocol). 2.2% of 65,000 active. AID 573;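 active = growth inhibition at or above a cutoff equal to the mean over every tested compound plus 3 SD, cut at about 60% in these data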;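 also: growth measured after 20 h incubation at 37 °C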
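Test system: E. coli BW25113 ΔtolC::kan bacteria | Medium: Kanamycin-containing LB broth (50 µg/mL) | Dosing: One dose of 10 µM final | Times: 20 h incubation with compound, 37 °C | Detection: Optical density read at 615 nm | Read-out basis: Percent growth inhibition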
An asterisk follows results filed as active; nt = no result shown. Rule as the data show it, unless noted: active = inhibition above about 30%; inactive = the rest.

SMILES | PostGolgi yeast | Pyk2 oligo antag | Calb biofilm kill | PostGolgi ctrl | FAK inh | tolC growth inh
CCCCCCCCC[n+]1cccc2c3ccccc3ccc21 | 11 | -0.05 | nt | 98* | 13 | nt
COc1ccc(S(=O)(=O)NNC(=O)C2Cc3c(ccc4ccccc34)O2)cc1 (stereo unspecified) | -1 | -0.44 | nt | 17 | 0 | nt
COc1ccccc1CN(Cc1nc2ccccc2c(=O)[nH]1)C(=O)Nc1cccc(C)c1 | -2 | -0.63 | -2 | 20 | -1 | nt
OC(CN1c2ccccc2Sc2ccccc21)Cn1nnc2ccccc21 (stereo unspecified) | 10 | -1.3 | -3 | 47* | 3 | 39
O=C(c1ccco1)N1CCN(c2ncnc3c2[nH]c2ccccc23)CC1 | 43* | nt | -1 | 3 | 7 | 6
CN(C)CCNC(=S)Nc1ccc(Cl)cc1 | 2 | 0.13 | nt | 5 | -3 | nt
O=C(OCc1cc2ccccc2[nH]c1=O)C1CCCCC1 | 30* | 0.09 | -1 | 13 | 6 | 16
COc1ccc(S(=O)(=O)N2CCC(C(N)=O)CC2)c2ccccc12 | 3 | -1.2 | 1 | -7 | -2 | 0
Cc1ccc(N2CCN(CC(O)COC3CCCCC3)CC2)cc1 (stereo unspecified) | 10 | 0.85 | 9 | 19 | 0 | -4
CCc1ccc2[nH]c(=O)c(CN(CCN(C)C)C(=O)Nc3ccccc3OC)cc2c1 | 4 | -1.5 | 6 | -1 | 2 | -6
COc1cc2cc(CN(Cc3nnnn3Cc3ccccc3)CC3CCCO3)c(=O)[nH]c2cc1OC (stereo unspecified) | -2 | 0.97 | 11 | -1 | 3 | 5
O=C(c1cc(-c2ccccc2O)on1)N1CCc2ccccc2C1 | -1 | nt | 0 | 56* | -12 | 12
CSCc1cc(N(C)C)nc(SCc2ccc(Cl)c(Cl)c2)n1 | -9 | -0.89 | nt | 19 | -1 | nt
Cc1cc(C)n(-c2ccc(C(=O)OC(C)C)cc2)n1 | -6 | 0.31 | nt | 0 | -5 | nt
Cn1c(SCC(=O)N2CCN(c3ccccc3)CC2)nnc1-c1c[nH]c2ccccc12 | 3 | nt | 2 | -13 | 3 | 14
CCCC1CCC(C(=O)Nn2c(C)nc3ccccc3c2=O)CC1 (stereo unspecified) | 4 | -1 | 6 | 21 | 2 | 16
COc1ccc(-c2nc(-n3c(C)c(C(C)=O)c(C(C)=O)c3C)sc2C)cc1 | -2 | 0.94 | -6 | 24 | 2 | nt
O=C(O)c1cccc(S(=O)(=O)N2Cc3ccccc3C2)c1 | nt | 0.33 | 2 | nt | -1 | -2
CCCc1nnc(NC(=O)c2ccc(N3C(=O)C4C5C=CC(C5)C4C3=O)cc2)s1 (stereo unspecified) | -2 | -3.2* | 0 | 6 | -1 | nt
O=C(CN1C(=O)COc2ccccc21)c1cccc(Cl)c1 | 6 | -0.86 | 3 | 7 | nt | 3
O=C(CSc1ncnc2sc3c(c12)CCCC3)N1CCC(c2noc3ccc(F)cc23)CC1 | 23 | 0.9 | 10 | 12 | 4 | 27
CCOC(=O)N1CCN(CC(=O)Nc2ccc(Oc3ccccc3)cc2)CC1 | 4 | 0.02 | 2 | 32* | 0 | nt
COc1cc(-n2c(=O)c3ccccc3n(Cc3cccnc3)c2=O)cc(OC)c1OC | nt | 0.29 | 2 | nt | 6 | -24
COc1ccccc1-n1nc(C(=O)Nc2ccc3c(c2)OCO3)c2ccccc2c1=O | -1 | -1.4 | 5 | 4 | nt | -1
N#CC1=C(N)N(c2ccccc2Sc2ccccc2)C(=O)C1 | -7 | -1.1 | 5 | 35* | nt | 4
SMILES | PostGolgi yeast | Pyk2 oligo antag | Calb biofilm kill | PostGolgi ctrl | FAK inh | tolC growth inh
O=C(Nc1nnc(C2CC2)s1)C1Cc2ccccc2CN1S(=O)(=O)c1ccccc1F (stereo unspecified) | 3 | -3.7* | 9 | 8 | 0 | nt
Cc1nn(-c2ccccc2)c2c1C(c1ccc(O)c(O)c1)N1C(=N2)C(Nc2ccccc2)=Nc2ccccc21 (stereo unspecified) | -5 | -0.2 | 8 | 51* | -2 | nt
O=C(Nc1ccc(Cl)c(Cl)c1)N(CCCN1CCOCC1)Cc1cccs1 | 15 | nt | 10 | 31* | 12 | nt
COC(=O)c1c(C#N)c(N)nc2c1CCC2 | -1 | 0.88 | 10 | -7 | -5 | -16
O=C(c1ccc(Br)cc1)c1cc(-c2ccccn2)c(N2CCOCC2)s1 | -4 | -0.28 | nt | 43* | 2 | nt
CSc1ccc(S(=O)(=O)NC2CCCCCC2)cc1 | -9 | -1.7 | 8 | 70* | 1 | 33
CCOC(=O)Cn1c(S(=O)(=O)Cc2ccc(Cl)cc2)nc(-c2ccccc2)c1-c1ccccc1 | 15 | -2 | nt | 27 | -1 | nt
CC1CCc2nn(CC(=O)N3CCCCCC3)cc2C1 (stereo unspecified) | 1 | nt | 9 | 4 | nt | -23
CC(C)(C)NC(=O)C(c1ccco1)N(C(=O)Cn1nnc(-c2ccc(F)cc2)n1)c1cccc(F)c1 (stereo unspecified) | 2 | -0.62 | 5 | 36* | nt | 67*
CCOc1cc(N(CC)CC)ccc1/C=C(/C#N)c1nc2ccccc2[nH]1 | 12 | -3.1* | nt | 50* | -3 | nt
COc1ccc(S(=O)(=O)Nc2ccc(N(C)C(C)=O)cc2)cc1 | 2 | 0.95 | 42* | 24 | 3 | nt
Cc1cc(NCCC(C)C)n2nc(C)c(-c3ccccc3)c2n1 | -1 | -1.4 | 8 | 53* | 0 | nt
COc1ccc(C(=O)Nn2cc3c(c2-c2ccccc2)c(=O)n(C)c(=O)n3C)cc1 | -10 | -0.34 | 8 | -3 | 2 | -4
COc1cccc(CNC(=O)C23CN(Cc4ccccc4)CC2C(c2ccc([N+](=O)[O-])cc2)=NO3)c1 (stereo unspecified) | -4 | nt | nt | 33* | 1 | nt
COc1ccc(N2CCN(C(c3cc4cc(C)ccc4[nH]c3=O)c3nnnn3Cc3ccccc3)CC2)cc1 (stereo unspecified) | 0 | 0.58 | 1 | 4 | 2 | nt
O=C(NCc1ccc2c(c1)OCO2)c1ccc(-n2cnnn2)cc1 | 41* | 1 | 8 | 1 | 1 | -20
Cc1ccc(-c2nn3c(C)nnc3s2)cc1NCc1c(F)cccc1Cl | 33* | -3.5* | 4 | 23 | 2 | 17
Nn1c(SCc2ccccc2)nnc1-c1ccccn1 | -2 | 1 | 7 | -2 | 2 | nt
Cc1ccccc1-c1nc(CS(=O)(=O)CC(=O)Nc2cc(F)ccc2F)c(C)o1 | -7 | nt | 16 | 92* | nt | 7
O=C(Nc1nc(-c2cccs2)cs1)c1ccc(Cl)s1 | 32* | nt | -1 | 21 | nt | 96*
O=C(CSc1nnc(Cc2cc(=O)[nH]c(=O)[nH]2)n1-c1ccccc1)NCC1CCCO1 (stereo unspecified) | -1 | 0.15 | 5 | 5 | -3 | -16
Cc1ccsc1/C=C(/C#N)C(=O)NCc1ccccc1 | nt | 0.08 | nt | nt | nt | nt
Cc1ccccc1N(C(=O)c1cccs1)c1nc2ccccc2s1 | 1 | -2 | nt | 35* | 2 | nt
CCCCCCNC(=O)c1cc(-c2ccco2)nc2ccccc12 | nt | 0.04 | 6 | nt | 20* | nt
CCOC(=O)c1c(NC(=O)CN2CCCCC2)sc2c1CCC(C=O)=C2Cl | 40* | -3.1* | nt | 8 | -2 | nt
SMILES | PostGolgi yeast | Pyk2 oligo antag | Calb biofilm kill | PostGolgi ctrl | FAK inh | tolC growth inh
Cc1ccc(-n2nnnc2SCc2nnc(-c3ccccc3Br)o2)cc1 | -5 | -0.51 | 4 | 56* | 2 | 51
COC(=O)c1c(NC(=O)c2nn(C)cc2Cl)sc2c1CCCC2 | -2 | -0.58 | -4 | 33* | nt | -1
COCCn1c(SCC(=O)Nc2cc(C)cc(C)c2)nnc1C(C)C | -4 | 0.13 | 3 | 30* | 1 | -6
COc1ccc(-n2nnnc2SCC#CCO)cc1 | 3 | -0.49 | 6 | -1 | -3 | -5
Cn1c(=O)c2[nH]cnc2n(C)c1=O | nt | nt | 7 | nt | nt | 8
CCN(CC)c1ccc(N2C(=O)/C(=C/c3cccs3)SC2=S)cc1 | 6 | 0.69 | 5 | 0 | 2 | nt

Bioassay records from PubChem.
